Our source for the fold change (FC) and IC50 values is ChEMBL document CHEMBL1938254, “Semisynthetic neoboutomellerone derivatives as ubiquitin-proteasome pathway inhibitors” (Bioorg Med Chem, 2012).

“And” between values parts separate entries of the source, which are not always exact repeats. Identical values can stand only once.

Holding throughout (format): cell-based
The subject of test [1] is DLD-1. The test is described as follows: Inhibition of 20S proteasome in human DLD1 cells transfected with 4Ub-Luc gene assessed as bioluminescence induction factor at 5 uM after 8 hrs by luciferase reporter gene assay relative to epoxomicin. The essentials: (§1)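 Stably transfected DLD-1 cells expressing 4Ub-Luc reporter, cultured in MEM with 5% heat-inactivated serum. Seeded at 10⁴ cells/well and treated with compound or solvent for 8 h. Luciferase activity in lysates read by luminometer. Induction factor = signal of treated over untreated cells, normalised to epoxomicin at 10^-7 M run in parallel (set to 100). IF ≥10 counted active.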

Test [2] concerns DLD-1. The test is described as follows: Inhibition of 20S proteasome activity in human DLD1 cells transfected with 4Ub-Luc gene assessed as bioluminescence induction factor at 10 uM after 8 hrs by luciferase reporter gene assay relative to epoxomicin. The essentials:
as §1

The test system of test [3] is DLD-1. As to the kind of experiment: Inhibition of 20S proteasome in human DLD1 cells transfected with 4Ub-Luc gene assessed as bioluminescence induction factor at 1 uM after 8 hrs by luciferase reporter gene assay relative to epoxomicin. In outline:
as §1

Test [4] is described as follows: Inhibition of peptide-glutamyl-peptide-hydrolyzing activity of 20S proteasome in human DLD1 cells transfected with 4Ub-Luc gene using Z-Leu-Leu-Glu-AMC as substrate after 6 hrs by spectrofluorometric analysis. The conditions noted are these: dld-1. In outline:
(§2)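 DLD-1 4Ub-Luc cells seeded at 10⁴ cells/well, exposed to compound or solvent for 6 h, then 30 min in reaction buffer (30 mM Tris–HCl pH 7.5, 1 mM ATP). Chymotrypsin-like and PGPH activities read with specific fluorogenic substrates.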

Test [5] in a line: Inhibition of chymotrypsin-like activity of 20S proteasome in human DLD1 cells transfected with 4Ub-Luc gene using Succinyl-Leu-Leu-Val-Tyr-AMC as substrate after 6 hrs by spectrofluorometric analysis. The conditions noted are these: dld-1. The essentials: as §2

For the molecule `C=C(C(=O)[C@H](OC(C)=O)[C@@H](C)[C@H]1[C@@H](OC(C)=O)C[C@@]2(C)[C@@H]3CC[C@H]4[C@H](C)C(=O)C=C[C@@]45C[C@@]35CC[C@]12C)[C@@H](C)COS(=O)(=O)O`, the results for the fold change (FC) in the test with DLD-1 [1], with DLD-1 [2] and with DLD-1 [3] were 1.4, 1.6 and 1.4, respectively.
With `C=C(C(=O)[C@H](O)[C@@H](C)[C@H]1[C@@H](OC(C)=O)C[C@@]2(C)[C@@H]3C[C@@H](O)[C@H]4[C@H](C)C(=O)C=C[C@@]45C[C@@]35CC[C@]12C)[C@@H](C)CO`, the concentration for half-maximal inhibition (IC50) in test [4] and in test [5] was > 1000 µM throughout. Further, the fold change (FC) with DLD-1 [1] stood at 35; with DLD-1 [3], 1.1.
Consider `C=C(C(=O)[C@H](OC(C)=O)[C@@H](C)[C@H]1[C@@H](OC(C)=O)C[C@@]2(C)[C@@H]3CC[C@H]4[C@H](C)C(=O)C(O)C(O)[C@@]45C[C@@]35CC[C@]12C)[C@@H](C)COCC(O)CO` (stereo not given in full), for which the results for the fold change (FC) in the test with DLD-1 [1], with DLD-1 [2] and in the test with DLD-1 [3] were 32, 48 and 1.1, respectively.
Take `C=C(C(=O)[C@H](OC(C)=O)[C@@H](C)[C@H]1[C@@H](OC(C)=O)C[C@@]2(C)[C@@H]3CC[C@H]4[C@H](C)C(=O)C=C[C@@]45C[C@@]35CC[C@]12C)[C@@H](C)COC(=O)CNC(=O)OC(C)(C)C`: the figures for the half-inhibitory concentration (IC50) in test [4] and in test [5] were > 1000 µM and 92 µM, respectively. Moreover, the results for the fold change (FC) in the test on DLD-1 [1], in the test with DLD-1 [2] and in the test on DLD-1 [3] were 43, 10 and 14, respectively.
Consider `C=C(C(=O)[C@H](OC(C)=O)[C@@H](C)[C@H]1[C@@H](OC(C)=O)C[C@@]2(C)[C@@H]3CC[C@H]4[C@H](C)C(=O)C=C[C@@]45C[C@@]35CC[C@]12C)[C@@H](C)COP(=O)(O)O`, for which the values for the half-inhibitory concentration (IC50) in test [4] and in test [5] were > 1000 µM and 92 µM, respectively. For the same molecule, the fold change (FC) was 3 and 4.4 in the test on DLD-1 [1]; 46 and 51 with DLD-1 [2]; 0.9 and 1 in the test with DLD-1 [3].
Take `CC(=O)O[C@H]1C[C@@]2(C)[C@@H]3CC[C@H]4[C@H](C)/C(=N/OCc5ccccc5)C=C[C@@]45C[C@@]35CC[C@]2(C)[C@H]1[C@H](C)[C@@H](OC(C)=O)C(=O)C(CNOCc1ccccc1)[C@@H](C)CO` (stereo not given in full): the fold change (FC) in the test with DLD-1 [1], in the test on DLD-1 [2] and in the test on DLD-1 [3] was 0.9 in each case.
For the molecule `C=C(C(=O)[C@H](OC(C)=O)[C@@H](C)[C@H]1[C@@H](OC(C)=O)C[C@@]2(C)[C@@H]3CC[C@H]4[C@H](C)C(=O)C=C[C@@]45C[C@@]35CC[C@]12C)[C@@H](C)CN1C(=O)CN(CCCN(CCCCN(CCCNC(=O)OC(C)(C)C)C(=O)OC(C)(C)C)C(=O)OC(C)(C)C)C1=O`, the fold change (FC) in the test with DLD-1 [1] was 30; with DLD-1 [2] it was 37; with DLD-1 [3], 1.
The matching figures for `C=C(C(=O)[C@H](OC(C)=O)[C@@H](C)[C@H]1[C@@H](OC(C)=O)C[C@@]2(C)[C@@H]3CC[C@H]4[C@H](C)C(=O)C=C[C@@]45C[C@@]35CC[C@]12CO)[C@@H](C)CO`: 12, 1.1 and 1.2.
Turning to `C=C(C(=O)[C@H](O)[C@@H](C)[C@H]1[C@@H](OC(C)=O)C[C@@]2(C)[C@@H]3CC[C@H]4[C@H](C)C(=O)C=C[C@@]45C[C@@]35CC[C@]12C)[C@@H](C)COC(=O)CN(C)C` [listing 1 of 2 here], the 50% inhibitory concentration (IC50) in test [4] was 23 µM; in test [5], 19 µM.
In the case of `CONCC(C(=O)[C@H](OC(C)=O)[C@@H](C)[C@H]1[C@@H](OC(C)=O)C[C@@]2(C)[C@@H]3CC[C@H]4[C@H](C)C(=O)C=C[C@@]45C[C@@]35CC[C@]12C)[C@@H](C)CO` (stereo not given in full), the fold change (FC) in the test with DLD-1 [1] amounted to 1.2; in the test with DLD-1 [2], 4.9; with DLD-1 [3] it was 1.1.
For `CO/N=C1/C=C[C@]23C[C@]24CC[C@]2(C)[C@@H]([C@H](C)[C@@H](OC(C)=O)C(=O)C(CNOC)[C@@H](C)CO)[C@@H](OC(C)=O)C[C@@]2(C)[C@@H]4CC[C@H]3[C@@H]1C` (stereo not given in full), in that order: 0.7, 0.6 and 1.
The matching figures for `C=C(C(=O)[C@H](O)[C@@H](C)[C@H]1[C@@H](OC(C)=O)C[C@@]2(C)[C@@H]3CC[C@H]4[C@H](C)C(=O)C=C[C@@]45C[C@@]35CC[C@]12C)[C@@H](C)COS(=O)(=O)O`: 0.8, 0.9 and 0.9.
For `C=C(C(=O)[C@H](OC(C)=O)[C@@H](C)[C@H]1[C@@H](OC(C)=O)C[C@@]2(C)[C@@H]3CC[C@H]4[C@H](C)C(=O)C=C[C@@]45C[C@@]35CC[C@]12C)[C@H](C)CO`, in that order: 51, 88 and 1.1.
For the molecule `C=C(C(=O)[C@H](OC(C)=O)[C@@H](C)[C@H]1[C@@H](OC(C)=O)C[C@@]2(C)[C@@H]3CC[C@H]4[C@H](C)C(=O)C=C[C@@]45C[C@@]35CC[C@]12C)[C@@H](C)C(=O)O`, the fold change (FC) in the test with DLD-1 [1] was 1.4; in the test on DLD-1 [2], 16; with DLD-1 [3], 1.
Consider `C=C(C(=O)[C@H](OC(C)=O)[C@@H](C)[C@H]1[C@@H](OC(C)=O)C[C@@]2(C)[C@@H]3CC[C@H]4[C@H](C)C(=O)C=C[C@@]45C[C@@]35CC[C@]12C)[C@@H](C)CO[C@@]1(C)O[C@@H]2O[C@@H](COC(C)=O)[C@H](OC(C)=O)[C@@H](OC(C)=O)[C@@H]2O1`, for which the fold change (FC) in the test on DLD-1 [1] is 59; in the test on DLD-1 [2], 48; with DLD-1 [3], 2.
With `C=C(C(=O)[C@H](OC(C)=O)[C@@H](C)[C@H]1[C@@H](OC(C)=O)C[C@@]2(C)[C@@H]3C[C@@H](O)[C@H]4[C@H](C)C(=O)C=C[C@@]45C[C@@]35CC[C@]12C)[C@@H](C)CO`, the concentration for half-maximal inhibition (IC50) in test [4] and in test [5] was > 1000 µM in each case. Besides, the fold change (FC) with DLD-1 [1] came out at 31; in the test on DLD-1 [3], 5.1.
For `C=C(C(=O)[C@H](O)[C@@H](C)[C@H]1[C@@H](OC(C)=O)C[C@@]2(C)[C@@H]3CC[C@H]4[C@H](C)C(=O)C=C[C@@]45C[C@@]35CC[C@]12C)[C@@H](C)COC(=O)CN(C)C` [listing 2 of 2 here], the results for the IC50 in test [4] and in test [5] were 22 µM and 17 µM, respectively.
Regarding `CC(=O)O[C@H]1C[C@@]2(C)[C@@H]3CC[C@H]4[C@H](C)C(=O)C=C[C@@]45C[C@@]35CC[C@]2(C)[C@H]1[C@H](C)C=O`, the fold change (FC) in the test with DLD-1 [1] stood at 1.3; in the test with DLD-1 [2], 3.
As for `C=C(C(=O)[C@H](OC(=O)CCC(=O)O)[C@@H](C)[C@H]1[C@@H](OC(C)=O)C[C@@]2(C)[C@@H]3CC[C@H]4[C@H](C)C(=O)C=C[C@@]45C[C@@]35CC[C@]12C)[C@@H](C)COC(=O)CCC(=O)O`, the fold change (FC) in the test with DLD-1 [1] is 1.1; in the test on DLD-1 [2] it was 1.2; in the test on DLD-1 [3], 1.2.
With `C=C(C(=O)[C@H](OC(C)=O)[C@@H](C)[C@H]1[C@@H](OC(C)=O)C[C@@]2(C)[C@@H]3CC[C@H]4[C@H](C)C(=O)C=C[C@@]45C[C@@]35CC[C@]12C)[C@@H](C)COC(=O)CN`, the results for the fold change (FC) in the test with DLD-1 [1], in the test on DLD-1 [2] and with DLD-1 [3] were 76, 56 and 1.4, respectively.
Regarding `C=C(C(=O)[C@H](OC(C)=O)[C@@H](C)[C@H]1[C@@H](OC(C)=O)C[C@@]2(C)[C@@H]3CC[C@H]4[C@H](C)C(=O)C[C@H](O)[C@@]45C[C@@]35CC[C@]12C)[C@@H](C)CO`, the figures for the fold change (FC) with DLD-1 [1], in the test on DLD-1 [2] and in the test with DLD-1 [3] were 11, 74 and 1.6, respectively.
As for `C=C(C(=O)[C@H](OC(C)=O)[C@@H](C)[C@H]1[C@@H](OC(C)=O)C[C@@]2(C)[C@@H]3CC[C@H]4[C@H](C)C(=O)C=C[C@@]45C[C@@]35CC[C@]12C)[C@@H](C)COC(=O)CP(=O)(O)O`, the fold change (FC) in the test with DLD-1 [1] is 1.1; in the test on DLD-1 [2], 1.4; with DLD-1 [3], 1.1.
In the case of `C=C(C(=O)[C@H](OC(C)=O)[C@@H](C)[C@H]1[C@@H](OC(C)=O)C[C@@]2(C)[C@@H]3CC[C@H]4[C@H](C)C(=O)C=C[C@@]45C[C@@]35CC[C@]12C)[C@@H](C)COC(=O)CNCCCNCCCCNCCCN`, the values for the fold change (FC) in the test with DLD-1 [1], in the test with DLD-1 [2] and with DLD-1 [3] were 1.4, 11 and 1.1, respectively.
With `C=C(C(=O)[C@H](O)[C@@H](C)[C@H]1[C@@H](OC(C)=O)C[C@@]2(C)[C@@H]3CC[C@H]4[C@H](C)C(=O)CC[C@@]45C[C@@]35CC[C@]12C)[C@@H](C)CO`, the fold change (FC) with DLD-1 [1] is 10; with DLD-1 [2], 77; in the test on DLD-1 [3], 1.2.
In the case of `C=C(C(=O)[C@H](OC(C)=O)[C@@H](C)[C@H]1[C@@H](OC(C)=O)C[C@@]2(C)[C@@H]3CC[C@H]4[C@H](C)C(=O)C=C[C@@]45C[C@@]35CC[C@]12C)[C@@H](C)C=O`, the results for the fold change (FC) with DLD-1 [1], in the test with DLD-1 [2] and with DLD-1 [3] were 70, 31 and 1, respectively.
In the case of `C=C(C(=O)[C@H](O)[C@@H](C)[C@H]1[C@@H](OC(C)=O)C[C@@]2(C)[C@@H]3CC[C@H]4[C@H](C)C(=O)C=C[C@@]45C[C@@]35CC[C@]12C)[C@@H](C)COC(=O)N1CCN(C)CC1`, the IC50 in test [4] and in test [5] was 12 µM throughout.
